Assay outcomes: PubChem BioAssay, several laboratories
Only some compounds are listed: those with a hit (about 2.9% of all), similar ones and a draw of the others.
ABHD4 inh – inhibits mouse alpha/beta hydrolase domain 4; Q8VD66; purified mABHD4, FP-Rh probe fluorescence polarization; inhibition, % at 8.92 µM; 370,000 compounds, 0.54% hits; AID 720543;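 active = inhibition exceeding the mean over every tested compound plus 3 SD, cut at about 30% in these data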;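 note: 0% = plate median of compound wells and 100% = S159A mutant with DMSO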
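Assay system: Wild-type mouse ABHD4 protein | Medium: HEPES pH 7.0 buffer, 150 mM NaCl, 0.01% Pluronic F-127 | Incubation: Enzyme–compound pre-incubation 45 min, then probe 60 min, both 25 °C | Technique: Fluorescence polarization with parallel and perpendicular emission, 525/598 nm | Evaluation: % inhibition of FP-Rh probe binding versus controls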
PRMT1 inh – inhibitors of human PRMT1; 370,000 compounds, 1.3% hits; inhibition, % at 2.79 µM; AID 652257; recombinant PRMT1, activity-based probe fluorescence polarization;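 active = inhibition above about 21% made by adding two undisclosed values, limit read from the data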
SIAE primary – blocks human sialic acid acetylesterase; SIAE FP-Rh probe binding, fluorescence polarization; 370,000 compounds, 0.69% hits; inhibition, % at 9.66 µM;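 active = inhibition above a cutoff: mean of compounds within the control limits plus 3 SD of those, cut at about 17% in these data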;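 note: 0% = plate median of compound wells and 100% = probe without SIAE protein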
HTRA1 inhibitor – blocks human HTRA1 serine peptidase; Q92743; recombinant HTRA1, FP-rhodamine activity-based probe, fluorescence polarization; inhibition, % at 5.96 µM; 340,000 compounds, 0.5% hits; AID 504803; in the data active = inhibition above about 36%;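 note: 0% = enzyme with DMSO and 100% = wells lacking enzyme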
Target sequence (Q92743 whole entry, looked up): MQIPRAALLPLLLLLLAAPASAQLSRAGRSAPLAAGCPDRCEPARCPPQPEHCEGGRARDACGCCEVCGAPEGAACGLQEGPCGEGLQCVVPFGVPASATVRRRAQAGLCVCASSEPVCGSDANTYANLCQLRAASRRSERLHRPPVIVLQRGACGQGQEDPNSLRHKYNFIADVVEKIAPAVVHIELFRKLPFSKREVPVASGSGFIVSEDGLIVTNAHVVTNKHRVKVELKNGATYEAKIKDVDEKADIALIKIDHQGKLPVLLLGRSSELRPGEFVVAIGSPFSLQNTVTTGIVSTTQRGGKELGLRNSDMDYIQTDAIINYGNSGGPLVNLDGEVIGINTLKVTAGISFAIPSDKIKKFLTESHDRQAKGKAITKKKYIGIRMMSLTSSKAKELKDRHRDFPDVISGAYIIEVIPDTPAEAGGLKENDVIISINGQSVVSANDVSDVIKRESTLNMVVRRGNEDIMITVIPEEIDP
ATG4B inh – blocks human ATG4B protease cleavage of LC3 substrate; ATG4B cleavage of LC3-PLA2, NBD-HPC fluorescence, 1 h; inhibition, % at 8.33 µM; 340,000 compounds, 0.51% hits; in the data active = inhibition above about 40%
TCR CD3 inh – blocks the human TCR-CD3 interaction | TAMRA-labeled TCR probe fluorescence, biochemical | inhibition, % at 9.4 µM | 360,000 compounds, 0.37% hits | AID 651800;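 note: recombinant mutant TCR 2C K166C tagged with TAMRA read by polarization; 0% = receptor in buffer alone and 100% = receptor with positive control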
BSA probe FL – interferes with TAMRA-BSA probe, flagging TCR-CD3 hits | shares compounds with TCR CD3 inh | TAMRA-labeled BSA probe fluorescence counterscreen | inhibition, % at 9.4 µM | 1,200 compounds, 10% hits | AID 652035; in the data active = inhibition above about 23%;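 note: 0% = buffer low control and 100% = reference high control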
TCR-CD3 conf – confirmation of human TCR-CD3 interaction inhibitors. 1,200 compounds, 48% hits. inhibition, % at 9.4 µM. shares compounds with TCR CD3 inh. TAMRA-labeled TCR probe fluorescence binding assay. AID 652036
* hit, by the source's call; · = no result given. Cut-off read from the data, not from the text of the source, unless noted: active = inhibition above about 19%; inactive = the rest.

SMILES | ABHD4 inh | PRMT1 inh | SIAE primary | HTRA1 inhibitor | ATG4B inh | TCR CD3 inh | BSA probe FL | TCR-CD3 conf
C/C(Cn1cnc([N+](=O)[O-])n1)=N\NC(=O)c1ccc(O)cc1O | 1.5 | -3.2 | 3.2 | 4.0 | 5.8 | 19.0* | -3.2 | 3.2
COc1cccc(N2CCN(C(=O)CSc3nc4ncccc4[nH]3)CC2)c1 | 5.7 | -2.4 | 4.4 | · | · | · | · | ·
Cc1ccc(C(=O)NNC(=O)c2cccc(S(=O)(=O)N3CCOCC3)c2)cc1 | 2.8 | -0.4 | 5.9 | 3.2 | -6.8 | 0.5 | · | ·
COc1ccc(C(=S)N2CCN(C)CC2)cc1Br | -6.4 | -2.1 | 4.9 | 2.9 | 3.4 | 2.9 | · | ·
O=C(Cn1nc2ccccc2n1)N/N=C/c1cc([N+](=O)[O-])ccc1O | 7.1 | -4.0 | -1.2 | 3.4 | -13.3 | 26.0* | 5.2 | 26.4*
Cc1ccc(C(=O)NNC(=O)c2ccc3ccccc3c2O)cc1 | 10.7 | 5.9 | -1.7 | -2.4 | 3.9 | 43.1* | -6.0 | 34.3*
COCCNc1oc(-c2ccc(Cl)cc2)nc1C#N | 2.6 | 1.3 | -6.4 | -0.6 | -1.8 | 19.1* | 0.3 | -1.1
Cc1cc(/C=C2\SC(=O)NC2=O)c(C)n1-c1ccc(N(C)C)cc1 | 6.9 | 5.6 | 10.2 | -0.7 | 4.7 | 27.4* | 2.2 | 3.8
O=C1CC(Nc2ccc(N3CCOCC3)cc2)C(=O)N1C1CCCCC1 (centres undefined) | 27.6 | 7.2 | 8.4 | 19.6 | -2.9 | 6.3 | · | ·
Cc1nn(-c2ccccc2)c(Cl)c1/C=N/NC(=O)c1cccnc1 | -0.9 | -0.7 | 2.9 | 3.7 | -9.2 | 2.4 | · | ·
COC(=O)C1=C(CSc2nc3c(cc2C#N)CN(C)CC3)OC(N)=C(C#N)C1c1ccc(F)cc1 (centres undefined) | 14.2 | 13.4 | 6.7 | 18.7 | 11.0 | 19.7* | -3.3 | 0.5
CCN(CC)c1ccc(C=Nc2ccc(C)cc2)c(O)c1 | 9.7 | 1.1 | -3.9 | -4.6 | 2.3 | 7.7 | · | ·
CN1CCc2c(c3ccccc3n2Cc2ccccc2)C1 | -6.7 | -2.2 | 7.1 | -2.9 | -4.2 | -6.9 | 1.9 | 3.2
COc1cc2ccc(=O)oc2c(O[C@@H]2O[C@H](CO)[C@@H](O)[C@H](O)[C@H]2O)c1O | 2.6 | -0.4 | 9.2 | 3.3 | -3.5 | 5.9 | · | ·
Cc1cc(C)cc(N(CC(=O)Nc2ccc(-c3nc4ccc(C)cc4s3)cc2)S(C)(=O)=O)c1 | -9.8 | 1.3 | -4.5 | -25.3 | 2.2 | 49.0* | 18.8 | 32.4*
O=C1CC(Sc2ncccn2)C(=O)N1c1ccccc1 (centres undefined) | -4.0 | 11.6 | 0.6 | -4.4 | -7.6 | 5.8 | · | ·
Cc1cccc(C)c1NC(=O)CN1C(=O)NC(C)(CCc2ccccc2)C1=O (centres undefined) | -1.7 | -1.1 | -1.4 | 1.9 | -3.9 | 59.2* | 3.6 | 6.4
O=C(Nc1nnc([C@H]2C[C@H](O)[C@@H](CO)O2)s1)c1cccc(Oc2ccccc2)c1 | 4.3 | 1.0 | 3.1 | · | · | 21.4* | -0.9 | 5.2
Cc1cc(-c2n[nH]c(=S)n2N=Cc2cccc(OCc3ccccc3)c2)n[nH]1 | 7.2 | 7.0 | 4.0 | · | · | · | · | ·
CCOc1ccc(C(=O)CCC(=O)NNC(=O)c2ccccc2O)cc1 | 7.9 | 5.3 | 2.9 | 12.0 | 0.3 | 28.9* | -2.7 | 26.2*
O=C(N/N=C/c1cc(Cl)cc([N+](=O)[O-])c1O)c1ccc2c(c1)OCO2 | 20.7 | 2.5 | 11.2 | 25.1 | 4.8 | 41.0* | -18.0 | 47.2*
O=C(NNC(=O)c1cc(Cl)ccc1O)c1cccs1 | 14.6 | -5.8 | -0.1 | 21.1 | -2.6 | 24.8* | -14.8 | 19.3*
O=C(N/N=C/c1cc(Cl)cc([N+](=O)[O-])c1O)c1cccc(S(=O)(=O)N2CCOCC2)c1 | 23.2 | 1.8 | 12.2 | -2.8 | -13.1 | 41.3* | -15.3 | 58.1*
COc1ccc([N+](=O)[O-])cc1NC(=O)C(C)c1ccccc1 (centres undefined) | -0.7 | -4.2 | 0.7 | -7.9 | -6.3 | -0.4 | · | ·
Cc1ccc(/C=C2/Sc3ccccc3N(CC(=O)NCC3CCCO3)C2=O)cc1 (centres undefined) | · | · | · | -14.9 | -4.8 | · | · | ·
SMILES | ABHD4 inh | PRMT1 inh | SIAE primary | HTRA1 inhibitor | ATG4B inh | TCR CD3 inh | BSA probe FL | TCR-CD3 conf
COc1ccc(C(=O)Nc2ccc3c(c2)C(=O)N(C)[C@H]2CC[C@H](CC(=O)NCC4CC4)O[C@@H]2CO3)cc1 | 10.3 | -1.0 | 2.7 | · | · | · | · | ·
CCC(CC)C(C(=O)NCc1ccccc1)N1CCN(c2cccc(C)c2C)CC1 (centres undefined) | -5.2 | -3.9 | 2.6 | · | · | 31.4* | -0.6 | -1.5
CCCC1CCC2(CCCN2CCOC(=O)Nc2ccc(F)cc2)CC1 (centres undefined) | 4.4 | -3.8 | 0.6 | · | · | · | · | ·
O=C(NNC(=O)c1ccc(O)cc1O)c1ccc(-c2ccccc2)cc1 | 3.7 | -1.5 | 1.5 | 23.8 | -8.1 | 28.3* | -9.0 | 22.3*
CSCCC(NC(=O)COc1ccccc1)C(=O)N1CCN(c2ccccc2Cl)CC1 (centres undefined) | -4.5 | -3.9 | -6.6 | -9.4 | -4.5 | 5.4 | · | ·
CCCCN(C(=O)c1cccc(-n2cccc2)c1)c1c(N)n(CCCC)c(=O)[nH]c1=O | 0.2 | 16.0 | -1.6 | -9.9 | -6.4 | 38.5* | -8.6 | 10.0
CCOc1ccc(C(=O)Nc2cc(-c3nc4ccccc4[nH]3)ccc2Cl)cc1[N+](=O)[O-] | -50.1 | -1.0 | -78.1 | -48.0 | 17.9 | 25.1* | 19.5 | 39.6*
CC(=O)N1CCCN(C(=O)CCn2nnc3ccccc32)CC1 | 11.6 | -0.6 | 4.1 | · | · | · | · | ·
CC/C=C/C(=O)N1CC2(CC(c3cccc(NC(=O)CCCCC)c3)=NO2)C[C@H]1C(N)=O (some centres undefined) | -12.0 | 5.6 | -4.1 | -5.5 | -9.3 | -7.4 | · | ·
CCCC1CCC2(CC1)CCC2OC(=O)Nc1ccc(C)cc1 (centres undefined) | -10.7 | -3.2 | 3.5 | · | · | · | · | ·
O=C1CN(C(=O)CSc2nc3ccccc3n2CCc2ccccc2)c2ccccc2N1 | -3.3 | 2.8 | -6.3 | -12.0 | -9.8 | -4.2 | · | ·
CNC(=S)NNC(=O)c1oc2nc(-c3ccccc3)cc(C)c2c1N | 12.4 | 17.7 | -2.3 | 22.9 | 2.1 | 29.3* | -0.6 | 18.3
CC1=CN2C(=N)/C(=C/c3ccc([N+](=O)[O-])o3)C(=O)N=C2S1 | 13.7 | 20.8 | 5.9 | 18.7 | -6.7 | 72.0* | -15.6 | 2.3
O=C(NC1CCCCN(Cc2cccc(Cl)c2)C1=O)c1ccc(COc2ccccc2)cc1 (centres undefined) | -16.1 | -0.5 | -4.4 | · | · | · | · | ·
Nc1ccc(N(CCO)CCO)cc1 | 22.1 | 19.7 | 15.1 | 28.6 | 15.8 | 27.2* | 18.8 | 11.9
O=C(N/N=C/C1CC=CCC1)c1ccc(Cl)cc1O (centres undefined) | 12.9 | 1.1 | 2.7 | 25.2 | 3.4 | 20.4* | -9.0 | 11.8
CCCC/C=C1/[C@@H](CC)N(Cc2ccc(OC)cc2OC)C2=N[C@H](c3ccccc3)CC(=O)N21 | -9.2 | 0.2 | 0.6 | · | · | · | · | ·
